From ChEMBL document CHEMBL1143323, “Oxidosqualene cyclase from Saccharomyces cerevisiae, Trypanosoma cruzi, Pneumocystis carinii and Arabidopsis thaliana expressed in yeast: a model for the development of novel antiparasitic agents” (Bioorg Med Chem Lett, 2009) come the findings set out here.

One experiment addresses T1, Lanosterol synthase ERG7 (Saccharomyces cerevisiae S288c, UniProt P38604).
T1 sequence (P38604 whole entry): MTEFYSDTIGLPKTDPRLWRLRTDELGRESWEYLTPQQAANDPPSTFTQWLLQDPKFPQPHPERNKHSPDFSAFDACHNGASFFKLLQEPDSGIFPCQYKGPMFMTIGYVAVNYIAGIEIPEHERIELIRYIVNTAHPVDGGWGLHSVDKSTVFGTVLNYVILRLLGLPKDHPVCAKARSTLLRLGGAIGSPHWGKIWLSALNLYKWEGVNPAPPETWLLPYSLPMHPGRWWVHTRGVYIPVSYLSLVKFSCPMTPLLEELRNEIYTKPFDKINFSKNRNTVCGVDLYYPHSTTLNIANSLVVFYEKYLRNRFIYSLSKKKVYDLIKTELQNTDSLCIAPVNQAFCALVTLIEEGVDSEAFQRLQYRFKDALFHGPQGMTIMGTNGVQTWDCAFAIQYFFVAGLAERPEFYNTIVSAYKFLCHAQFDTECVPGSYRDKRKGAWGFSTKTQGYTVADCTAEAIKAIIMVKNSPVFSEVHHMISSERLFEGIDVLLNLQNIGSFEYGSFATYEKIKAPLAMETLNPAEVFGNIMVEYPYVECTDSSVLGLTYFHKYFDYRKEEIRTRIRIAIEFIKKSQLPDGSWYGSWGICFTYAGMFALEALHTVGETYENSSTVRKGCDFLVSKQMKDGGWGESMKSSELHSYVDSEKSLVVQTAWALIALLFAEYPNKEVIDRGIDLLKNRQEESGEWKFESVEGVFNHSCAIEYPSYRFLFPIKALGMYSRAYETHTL
Briefly: Inhibition of yeast OSC expressed in Saccharomyces cerevisiae SMY8. A digest of the protocol: (§1)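 Cell-free homogenates of recombinant OSC-defective S. cerevisiae SMY8 strains, each expressing one OSC: lanosterol cyclase from S. cerevisiae, T. cruzi or P. carinii, or cycloartenol cyclase from A. thaliana. Cyclase activity was measured in homogenates with inhibitor present and IC50 derived. Values are means of two separate experiments, each with duplicate incubations; maximum deviation from the mean under 10%.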

Experiment [1] can be described thus: Inhibition of Trypanosoma cruzi OSC expressed in Saccharomyces cerevisiae SMY8. An outline of the steps: as §1
The next experiment addresses Cycloartenol synthase (Arabidopsis thaliana, UniProt P38605). Briefly: Inhibition of Arabidopsis thaliana cycloartenol synthase expressed in Saccharomyces cerevisiae SMY8. A digest of the protocol: as §1
Another experiment has as its target T2, Lanosterol synthase (Homo sapiens, UniProt P48449).
T2 sequence (P48449 whole entry): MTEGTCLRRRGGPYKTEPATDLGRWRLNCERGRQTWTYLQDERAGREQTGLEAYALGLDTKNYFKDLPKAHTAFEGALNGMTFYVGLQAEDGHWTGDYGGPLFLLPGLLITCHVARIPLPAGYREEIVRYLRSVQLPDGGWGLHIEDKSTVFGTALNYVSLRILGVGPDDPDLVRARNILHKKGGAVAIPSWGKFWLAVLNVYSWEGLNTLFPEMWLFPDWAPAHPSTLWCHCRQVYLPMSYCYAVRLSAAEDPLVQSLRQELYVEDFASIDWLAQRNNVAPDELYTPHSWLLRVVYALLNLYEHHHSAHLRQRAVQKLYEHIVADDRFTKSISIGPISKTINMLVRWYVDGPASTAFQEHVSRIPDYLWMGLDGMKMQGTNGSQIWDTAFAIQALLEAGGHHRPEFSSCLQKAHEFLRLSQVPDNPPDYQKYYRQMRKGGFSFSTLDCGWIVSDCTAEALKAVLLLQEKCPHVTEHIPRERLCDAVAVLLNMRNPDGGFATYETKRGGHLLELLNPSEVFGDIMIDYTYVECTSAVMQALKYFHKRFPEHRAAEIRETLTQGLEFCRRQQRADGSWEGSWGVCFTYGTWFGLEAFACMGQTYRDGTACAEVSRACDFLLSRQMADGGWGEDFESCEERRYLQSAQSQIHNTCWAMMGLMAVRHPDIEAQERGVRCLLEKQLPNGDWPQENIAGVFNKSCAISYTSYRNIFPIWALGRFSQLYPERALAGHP
Briefly: Inhibition of human OSC expressed in Saccharomyces cerevisiae SMY8.

Experiment [2] in a line: Inhibition of Pneumocystis carinii OSC expressed in Saccharomyces cerevisiae SMY8. An outline of the steps: as §1
The nature of experiment [3]: Selectivity ratio of IC50 for human OSC to IC50 for Pneumocystis carinii OSC.

Cycloartenol synthase, sequence (P38605 whole entry): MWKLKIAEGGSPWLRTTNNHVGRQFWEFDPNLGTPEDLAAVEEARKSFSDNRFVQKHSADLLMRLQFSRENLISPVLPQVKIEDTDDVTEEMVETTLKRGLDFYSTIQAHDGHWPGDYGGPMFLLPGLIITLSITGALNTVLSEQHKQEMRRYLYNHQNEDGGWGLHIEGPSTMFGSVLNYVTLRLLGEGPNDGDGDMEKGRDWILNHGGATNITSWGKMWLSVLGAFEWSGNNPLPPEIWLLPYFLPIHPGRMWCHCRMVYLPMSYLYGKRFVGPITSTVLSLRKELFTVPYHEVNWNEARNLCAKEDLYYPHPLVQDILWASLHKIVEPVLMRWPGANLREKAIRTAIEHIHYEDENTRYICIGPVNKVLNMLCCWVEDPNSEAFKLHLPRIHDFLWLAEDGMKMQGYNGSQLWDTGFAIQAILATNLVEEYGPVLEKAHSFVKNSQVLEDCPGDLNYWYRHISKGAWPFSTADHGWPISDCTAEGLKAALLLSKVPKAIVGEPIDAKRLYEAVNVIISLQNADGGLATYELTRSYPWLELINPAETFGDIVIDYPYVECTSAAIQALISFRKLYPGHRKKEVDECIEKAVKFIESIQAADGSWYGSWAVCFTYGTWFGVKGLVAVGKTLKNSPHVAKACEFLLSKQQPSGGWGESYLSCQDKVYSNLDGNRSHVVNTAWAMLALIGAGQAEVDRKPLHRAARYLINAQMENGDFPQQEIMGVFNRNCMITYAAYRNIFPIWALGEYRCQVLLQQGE

With `CC(=O)N(CCO)CCCCOc1ccc2c(-c3ccc(Br)cc3)nsc2c1`, the IC50 against Lanosterol synthase ERG7 is 100000 nM; in experiment [1], 5500 nM; against Cycloartenol synthase it was 800 nM; against Lanosterol synthase, above 1000 nM.
As to `CCN(CCO)CCCCC[C@H]1CC[C@H](N(C)C(=O)Oc2ccc(Cl)cc2)CC1`, the IC50 against Lanosterol synthase ERG7 worked out at 100 nM; in experiment [1] it was 2000 nM; in experiment [2] it was 2500 nM; at Cycloartenol synthase, 700 nM; against Lanosterol synthase, 4120 nM.
For `C=CCN(C)CCCCC[C@H]1CC[C@H](N(C)S(=O)(=O)c2ccc(C(F)(F)F)cc2)CC1`, the concentration for half-maximal inhibition (IC50) turned out to be 300 nM against Lanosterol synthase ERG7; 300 nM in experiment [1]; 120 nM in experiment [2]; 440 nM on Cycloartenol synthase; 100 nM on Lanosterol synthase.
On to `C=CCN(C)CCCCCCOc1ccc2c(-c3ccc(Br)cc3)nsc2c1`, for which the IC50 came to 70 nM against Lanosterol synthase ERG7; 340 nM in experiment [1]; 230 nM in experiment [2]; 950 nM on Cycloartenol synthase; 160 nM on Lanosterol synthase.
Consider `Brc1ccc(-c2nsc3cc(OCCCCN4CCOCC4)ccc23)cc1`, for which the IC50 against Lanosterol synthase ERG7 was 600 nM; in experiment [1], 1100 nM; in experiment [2], 70 nM; against Cycloartenol synthase it was 480 nM; against Lanosterol synthase, 120 nM.
Take `C=CCN(C)CCCCCCOc1ccc2c(-c3ccc(Br)cc3)nn(C)c2c1`: the IC50 was 290 nM on Lanosterol synthase ERG7; 3000 nM in experiment [1]; above 5000 nM in experiment [2]; 2600 nM against Cycloartenol synthase; 2300 nM at Lanosterol synthase.
Take `CCN(CCO)CCCCOc1ccc2c(-c3ccc(Br)cc3)nsc2c1`: in experiment [3], the Ratio IC50 was found to be 10. The IC50 came out at 700 nM on Lanosterol synthase ERG7; 6500 nM in experiment [1]; 50 nM in experiment [2]; 2300 nM at Cycloartenol synthase; 520 nM against Lanosterol synthase.
`O=C(c1ccc(Cl)cc1)N1CCC(=Cc2ccc(C3=NCCO3)cc2)CC1`: the IC50 was 670 nM at Lanosterol synthase ERG7; above 5000 nM in experiment [1]; above 5000 nM in experiment [2]; 2500 nM at Cycloartenol synthase; 1150 nM at Lanosterol synthase.
With `CN([C@H]1CC[C@H](CCCCCN(CCO)CCO)CC1)S(=O)(=O)c1ccc(C(F)(F)F)cc1`, the IC50 worked out at 1500 nM against Lanosterol synthase ERG7; 2700 nM in experiment [1]; 400 nM in experiment [2]; 1500 nM at Cycloartenol synthase; 720 nM against Lanosterol synthase.
With `CN(C/C=C/COc1ccc(C(=O)c2ccc(Br)cc2)cc1)C1CC1`, the half-inhibitory concentration (IC50) came out at 180 nM against Lanosterol synthase ERG7; 1500 nM in experiment [1]; 200 nM in experiment [2]; 260 nM against Cycloartenol synthase; 270 nM against Lanosterol synthase.
Take `CCN(CC)CCCCC[C@H]1CC[C@H](N(C)S(=O)(=O)c2ccc(C(F)(F)F)cc2)CC1`: the IC50 on Lanosterol synthase ERG7 was 3600 nM; in experiment [1], 2400 nM; in experiment [2], 600 nM; on Cycloartenol synthase it was 1000 nM; on Lanosterol synthase, 2440 nM.
On to `C=CCN(C)CCCCC[C@H]1CC[C@H](N(C)C(=O)Oc2ccc(C(F)(F)F)cc2)CC1`, for which the IC50 came to 50 nM against Lanosterol synthase ERG7; 70 nM in experiment [1]; 340 nM in experiment [2]; 1000 nM at Cycloartenol synthase; 140 nM on Lanosterol synthase.
On to `CCN(CC#Cc1ccc2c(-c3ccc(Br)cc3)nsc2c1)CCO`, for which the half-inhibitory concentration (IC50) is 300 nM on Lanosterol synthase ERG7; 2300 nM in experiment [1]; 800 nM in experiment [2]; 550 nM on Cycloartenol synthase; 4600 nM at Lanosterol synthase.
Consider `C=CCN(C)CCCCOc1ccc2c(-c3ccc(Br)cc3)nsc2c1`, for which the IC50 is 700 nM against Lanosterol synthase ERG7; 250 nM in experiment [1]; 200 nM in experiment [2]; 70 nM at Cycloartenol synthase; 260 nM at Lanosterol synthase.
In the case of `CCN(CCO)CCCCC[C@H]1CC[C@H](N(C)S(=O)(=O)c2ccc(C(F)(F)F)cc2)CC1`, the IC50 against Lanosterol synthase ERG7 came to 270 nM; in experiment [1] it was 1600 nM; at Cycloartenol synthase, 3000 nM; on Lanosterol synthase it was 450 nM.
`C=CCN(C)Cc1ccc(-c2ccc(C(=O)c3ccc(Br)cc3)cc2)cc1`: in experiment [3], the Ratio IC50 came out at 5. The IC50 was 320 nM against Lanosterol synthase ERG7; 600 nM in experiment [1]; 50 nM in experiment [2]; 250 nM against Cycloartenol synthase; 250 nM against Lanosterol synthase.
With `CCN(CC)C1(CCCC[C@H]2CC[C@H](N(C)S(=O)(=O)c3ccc(C(F)(F)F)cc3)CC2)CC1`, the IC50 was found to be 500 nM against Lanosterol synthase ERG7; 400 nM in experiment [1]; 1300 nM in experiment [2]; 320 nM against Cycloartenol synthase; 440 nM against Lanosterol synthase.
Regarding `C=CCN(C)C/C=C/COc1ccc2c(-c3ccc(Br)cc3)coc2c1`, the half-maximal inhibitory concentration (IC50) against Lanosterol synthase ERG7 was determined as 210 nM; in experiment [2] it was 1200 nM; against Cycloartenol synthase it was 3000 nM; against Lanosterol synthase, 90000 nM.
Take `C=CCN(C)CCCCCCOc1ccc(C(=O)c2ccc(Br)cc2)c(F)c1`: the IC50 against Lanosterol synthase ERG7 is 210 nM; in experiment [1] it was 900 nM; in experiment [2], 340 nM; against Cycloartenol synthase, 1750 nM.
On to `C=CCN(C)CCCCCCOc1ccc(-c2nsc3cc(Br)ccc23)cc1`, for which the Ratio IC50 in experiment [3] is 40. Further, the IC50 on Lanosterol synthase ERG7 is 280 nM; in experiment [1], above 5000 nM; in experiment [2] it was 550 nM; against Cycloartenol synthase it was 10000 nM; at Lanosterol synthase, 20300 nM.
For the compound `CCN(CCO)C(C)(C)C#Cc1ccc2c(-c3ccc(Br)cc3)nsc2c1`, the IC50 against Lanosterol synthase ERG7 was found to be 2200 nM; in experiment [1] it was 4200 nM; in experiment [2], 1000 nM; on Cycloartenol synthase, 1250 nM; against Lanosterol synthase it was 11500 nM.
Consider `Brc1ccc(-c2nsc3cc(CCCCCN4CCOCC4)ccc23)cc1`, for which the IC50 on Lanosterol synthase ERG7 came out at 400 nM; in experiment [1], 1100 nM; in experiment [2], 50 nM; against Cycloartenol synthase, 650 nM; at Lanosterol synthase, 100 nM.
Taken in the same sequence, the figures for `CCN(CC)C(=O)CCCC[C@H]1CC[C@H](N(C)S(=O)(=O)c2ccc(C(F)(F)F)cc2)CC1` were above 100000 nM, above 100000 nM, above 100000 nM, 2000 nM and above 10000 nM.
Turning to `CCN(CCO)CCCC#Cc1ccc2c(-c3ccc(Br)cc3)nsc2c1`, the half-maximal inhibitory concentration (IC50) against Lanosterol synthase ERG7 was 5000 nM; in experiment [1], above 10000 nM; in experiment [2], 2250 nM; at Cycloartenol synthase, 1700 nM; at Lanosterol synthase, 230 nM.
On to `CCN(CC)C(C)(C)CCCC[C@H]1CC[C@H](N(C)S(=O)(=O)c2ccc(C(F)(F)F)cc2)CC1`, for which the IC50 against Lanosterol synthase ERG7 is 7000 nM; in experiment [1], above 100000 nM; in experiment [2], 1000 nM; at Cycloartenol synthase it was 4100 nM; against Lanosterol synthase, 4930 nM.

As a reminder, the IC50 is the midpoint of a concentration-inhibition curve.
